Columns and labels:
MCF7 = experiment: In vitro cytotoxicity against hormone-responsive MCF-7 cell line.; format: functional, cell-based; conditions: Homo sapiens
How it was run: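 MCF-7 cells kept in DMEM with L-glutamine, gentamycin, fungisone, insulin and 5% FBS. For the assay, 5 × 10³ cells/well were plated in DMEM with 2% carbon-stripped FBS and held 24 h at 37 °C. Compounds were then added in fresh medium for 24 h. Viable cells were read by MTT, triplicate wells per concentration, and IC50 was taken from four concentrations.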

[1] = (§1) Inhibition of calmodulin-dependent Phosphodiesterase
How it was run: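 Calmodulin-dependent cAMP phosphodiesterase assayed with cyclic [8-3H]AMP as substrate. Tritiated AMP was converted to adenosine by snake venom 5'-nucleotidase, and nucleosides were separated from substrate on Dowex anion exchange resin with 3 mM acetic acid. Basal, calmodulin-independent activity was taken with 1 mM EGTA. Compounds were added in DMSO at several concentrations. IC50 is the mean of triplicates ± standard error.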

[2] = as §1; remark: listed apart in the source

Compound	IC50 (MCF7) [µM]	IC50 [1] [µM]	IC50 [2] [µM]
CC/C(=C(\c1ccc(O)cc1)c1ccc(OCCN(C)C)cc1)c1ccccc1	15.5	19	
CC/C(=C(\c1ccc(I)cc1)c1ccc(OCCCN(C)C)cc1)c1ccccc1		1.4	
CC/C(=C(\c1ccc(I)cc1)c1ccc(OCCCCN2CCCC2)cc1)c1ccccc1	4	1	
CC/C(=C(\c1ccc(I)cc1)c1ccc(OCCCCN(C)C)cc1)c1ccccc1		1.3	
CC/C(=C(\c1ccc(I)cc1)c1ccc(OCCCN2CCCC2)cc1)c1ccccc1	4.5	1.1	
CCCCc1ccc(/C(=C(\CC)c2ccccc2)c2ccc(OCCN(C)C)cc2)cc1		3.7	
C#Cc1ccc(/C(=C(\CC)c2ccccc2)c2ccc(OCCN(C)C)cc2)cc1		4.6	
C#Cc1ccc(/C(=C(\CC)c2ccccc2)c2ccc(OCCN3CCCC3)cc2)cc1	14.7	3.3	
CC/C(=C(\c1ccc(I)cc1)c1ccc(OCCN(C)C)cc1)c1ccccc1		2.3	
CCCCc1ccc(/C(=C(\CC)c2ccccc2)c2ccc(OCCN3CCCC3)cc2)cc1		1.8	
CC/C(=C(\c1ccc(I)cc1)c1ccc(OCCN2CCCC2)cc1)c1ccccc1 [IDOXIFENE]	7.3	1.5	
CC/C(=C(\c1ccccc1)c1ccc(OCCN(C)C)cc1)c1ccccc1 [TAMOXIFEN]	14		6.8

— ChEMBL document CHEMBL1128750 (J Med Chem, 1995)
